“And” between values parts separate entries of the source, which are not always exact repeats. Equal entries are not always repeated. Marks after values point to notes of the source that are not given here.
Legend:
[1] = system: Rho GTPase Cdc42; details: higher concentrations; cited from earlier work
[2] = system: endothelial cells; details: in vitro; cited from earlier work
[3] = system: p21-activated kinase 1 (PAK1); details: cited from earlier work
[4] = system: murine leukemic cell; details: cited from earlier work
[5] = system: human T-lymphocyte; details: cited from earlier work
[6] = system: Rac with the guanine nucleotide exchange factor Vav2; details: cited from earlier work
[7] = Stability of EHop-016 in mouse plasma; type: in vitro ADME; details: for Concentration Measured (Mean ± S.D.): n=6; for Accuracy (% RE): stable if within ± 15 %
How it was run: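 Test compound was spiked into mouse plasma at 5 and 1000 ng/mL and held on the bench for 5 h, six replicates per level. It was then extracted by protein precipitation and quantified by UPLC/MS/MS against plasma calibration standards. Accuracy was %RE against nominal and precision was %RSD. The compound counted as stable when %RE was within ± 15 %.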

[8] = system: Rac; details: read-out: IC50, Rac activity; metastatic cancer cells; cited from earlier work
[9] = system: mammary fat pad tumor; details: 25 mg/kg body weight (BW), nude mice; cited from earlier work
[10] = system: c-Myc and Cyclin D; details: breast and prostate cancer cell lines; cited from earlier work
[11] = Physicochemical properties
[12] = Pharmacokinetics in nude mice after single IP or PO dose; type: in vivo, athymic nude (Nu/Nu) mice
How it was run: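 Female athymic nude mice, 3–4 weeks old, received a single 0.1 mL dose at 10, 20 or 40 mg/kg, given IP or by oral gavage. Vehicle was cremophor:ethanol:PBS (12.5:12.5:75). Four to five mice per group were killed at 0.5, 1, 4, 8 and 12 h. Cardiac blood went into sodium citrate on ice. Plasma was protein-precipitated with internal standard and assayed by UPLC/MS/MS (5–1000 ng/mL). Pooled non-compartmental analysis used linear/log-linear trapezoids.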

[13] = Benchtop (5 Hr), nominal 5 ng/mL
[14] = Benchtop (5 Hr), nominal 1000 ng/mL

CCn1c2ccccc2c2cc(Nc3ccnc(NCCCN4CCOCC4)n3)ccc21 [EHop-016, (N4-(9-Ethyl-9H-carbazol-3-yl)-N2-(3-morpholin-4-yl-propyl)-pyrimidine-2,4-diamine)]
concentration at which activity of the Rho GTPase Cdc42 is inhibited [1]: > 10 µM | Rac activity and capillary tube formation of endothelial cells [2]: inhibition | activity of PAK1 [3]: inhibit | murine leukemic cell growth [4]: inhibits | human T-lymphocyte migration [5]: inhibits | interaction of Rac with Vav2 [6]: disrupt | stability in mouse plasma ([7]; 12 freeze-thaw cycles lasting 12 hours and six freeze-thaw cycles lasting 24 hours): stable | Concentration Measured (Mean ± S.D.) [7, 13]: 4.67 ± 0.36 ng/mL | Accuracy (% RE) [7, 13]: −6.6 % RE | Concentration Measured (Mean ± S.D.) [7, 14]: 999.39 ± 17.23 ng/mL | Accuracy (% RE) [7, 14]: −0.1 % RE | Accuracy (% RE) ([7]; Freeze-Thaw 6 Cycles (24 Hr), nominal 5 ng/mL): 14.3 % RE | Accuracy (% RE) ([7]; Freeze-Thaw 6 Cycles (24 Hr), nominal 1000 ng/mL): 11.6 % RE | Concentration Measured (Mean ± S.D.) ([7]; Freeze-Thaw 6 Cycles (24 Hr), −80°C, nominal 5 ng/mL): 5.71 ± 0.34 ng/mL | Concentration Measured (Mean ± S.D.) ([7]; Freeze-Thaw 6 Cycles (24 Hr), −80°C, nominal 1000 ng/mL): 1116.32 ± 27.38 ng/mL | Accuracy (% RE) ([7]; Freeze-Thaw 12 Cycles (12 Hr), nominal 5 ng/mL): 11.3 % RE | Accuracy (% RE) ([7]; Freeze-Thaw 12 Cycles (12 Hr), nominal 1000 ng/mL): 12.8 % RE | Concentration Measured (Mean ± S.D.) ([7]; Freeze-Thaw 12 Cycles (12 Hr), −80°C, nominal 5 ng/mL): 5.57 ± 0.05 ng/mL | Concentration Measured (Mean ± S.D.) ([7]; Freeze-Thaw 12 Cycles (12 Hr), −80°C, nominal 1000 ng/mL): 1127.70 ± 14.36 ng/mL | Accuracy (% RE) ([7]; Long Term Stability 26 Days, nominal 5 ng/mL): 4.9 % RE | Accuracy (% RE) ([7]; Long Term Stability 26 Days, nominal 1000 ng/mL): 0.4 % RE | Concentration Measured (Mean ± S.D.) ([7]; Long Term Stability 26 Days, −20°C, nominal 5 ng/mL): 5.24 ± 0.08 ng/mL | Concentration Measured (Mean ± S.D.) ([7]; Long Term Stability 26 Days, −20°C, nominal 1000 ng/mL): 1004.39 ± 25.98 ng/mL | Accuracy (% RE) ([7]; Long Term Stability 111 Days, nominal 5 ng/mL): −1.3 % RE | Accuracy (% RE) ([7]; Long Term Stability 111 Days, nominal 1000 ng/mL): −4.3 % RE | Concentration Measured (Mean ± S.D.) ([7]; Long Term Stability 111 Days, −20°C, nominal 5 ng/mL): 4.94 ± 0.29 ng/mL | Concentration Measured (Mean ± S.D.) ([7]; Long Term Stability 111 Days, −20°C, nominal 1000 ng/mL): 956.77 ± 79.26 ng/mL | Concentration Measured (Mean ± S.D.) ([7]; Post Preparation (237 Hours), ambient temperature, nominal 10 ng/mL): 10.79 ± 0.25 ng/mL | Concentration Measured (Mean ± S.D.) ([7]; Post Preparation (237 Hours), ambient temperature, nominal 30 ng/mL): 32.20 ± 1.40 ng/mL | Concentration Measured (Mean ± S.D.) ([7]; Post Preparation (237 Hours), ambient temperature, nominal 75 ng/mL): 83.79 ± 2.06 ng/mL | Concentration Measured (Mean ± S.D.) ([7]; Post Preparation (237 Hours), ambient temperature, nominal 750 ng/mL): 838.83 ± 22.57 ng/mL | Accuracy (% RE) ([7]; Post Preparation (237 Hours), nominal 10 ng/mL): 7.88 % RE | Accuracy (% RE) ([7]; Post Preparation (237 Hours), nominal 30 ng/mL): 7.32 % RE | Accuracy (% RE) ([7]; Post Preparation (237 Hours), nominal 75 ng/mL): 11.72 % RE | Accuracy (% RE) ([7]; Post Preparation (237 Hours), nominal 750 ng/mL): 11.84 % RE | stability in mouse plasma ([7]; all of the conditions tested in the validation): very stable | stability in mouse plasma ([7]; ambient temperature, five hours and 237 hours): stable | stability in mouse plasma ([7]; long-term at –20°C, 26 days and 111 days): stable | IC50 [8]: 1000 nM | tumor growth, metastasis and angiogenesis [9]: effective at reducing mammary fat pad tumor growth, metastasis, and angiogenesis | expression of c-Myc and Cyclin D [10]: decreased | pKa [11]: 5 | lipid solubility ([11]; source not stated): highly lipid-soluble | Cl/F ([12]; IP, 10 mg/kg): 494.2 ± 79.4 mL/h | Lambda-z ([12]; IP, 10 mg/kg): .12 ± 0.01 hr ^−1 | AUC0-t/Dose ([12]; IP, 10 mg/kg, n=5): 32.80 ± 4.21^a | Cl/F ([12]; IP, 20 mg/kg): 464.7 ± 51.5 mL/h | Lambda-z ([12]; IP, 20 mg/kg): .15 ± .01 hr ^−1 | AUC0-t/Dose ([12]; IP, 20 mg/kg, n=5): 38.42 ± 3.53^a | Cl/F ([12]; IP, 40 mg/kg): 394.2 ± 46.6 mL/h | Lambda-z ([12]; IP, 40 mg/kg): .18 ± .01 hr ^−1 | AUC0-t/Dose ([12]; IP, 40 mg/kg, n=5): 46.75 ± 5.42^a | clearance (Cl/F) ([12]; IP, range over doses): 394 to 494 mL/h and 394.2 to 494.2 mL/h | relative bioavailability after oral gavage ([12]; PO vs IP, range over the tested doses): 26% - 40% | plasma drug concentrations lower after PO than after IP ([12]; PO vs corresponding IP dosages): ~ 10 times | Cl/F ([12]; PO, 10 mg/kg): 1315.3 mL/h and 1315.3 ± 281.7 mL/h | Lambda-z ([12]; PO, 10 mg/kg): .20 ± .01 hr ^−1 | AUC0-t/Dose ([12]; PO, 10 mg/kg, n=4): 13.37 ± 2.25 | Frel (relative bioavailability, PO to IP) ([12]; PO, 20 mg/kg): 33.4 ± 4.9%

— PMC4306626 (Journal of chromatography. B, Analytical technologies in …, 2015)
